From ChEMBL document CHEMBL3124849, “Total synthesis of burkholdacs A and B and 5,6,20-tri-epi-burkholdac A: HDAC inhibition and antiproliferative activity” (Eur J Med Chem, 2014) come the findings set out here.

The assay is described as follows: Selectivity index, ratio of IC50 for mouse HDAC6 to IC50 for human HDAC1. In a few lines:
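Ratio of HDAC6 IC50 to HDAC1 IC50. Both enzymes were FLAG-immunopurified from transfected 293T cells: human HDAC1 and mouse HDAC6. Each was assayed on Ac-KGLGK(Ac)-MCA with 100 µM DTT at 37 °C for 30 min, developed with trypsin, and AMC read by fluorescence. IC50s are means of ≥3 curves.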

For the compound `CCC(C)[C@H]1NC(=O)[C@H]2CSSCC/C=C/[C@H](CC(=O)N[C@H](C)C(=O)N2)OC(=O)C[C@@H]1O` (some centres not stated), the Ratio IC50 was 636.
For `CC(C)[C@H]1NC(=O)[C@H]2CSSCC/C=C/[C@H](CC(=O)N[C@H](C)C(=O)N2)OC(=O)C[C@@H]1O` the value was 485.
